Test results as given in ChEMBL document CHEMBL2150903, “Synthesis and screening of novel vitamin E derivatives for anticancer functions” (Eur J Med Chem, 2012).
pEC50: −log10 of the molar value. The source made the active and inactive calls. The rule behind the calls is not given here.

Legend:
Format in all cases: functional, cell-based
MCF7 [1] = assay: Induction of apoptosis in human MCF7 cells assessed as PARP cleavage at 20 uM after 15 hrs by Western blot analysis
Procedure, shortened: (§1)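 Cells grown in MEM with 10% FBS, glutamine, penicillin/streptomycin, non-essential amino acids and 2× MEM vitamins; serum cut to 2% for treatment. Compounds dissolved in DMSO (40 mM stock); DMSO vehicle control. Treatment 15 h, then Western blot of whole-cell extracts for PARP cleavage. Primary antibody in 0.1% BSA/TBST overnight at 4 °C, then HRP-conjugated secondary. Two separate experiments.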

MCF7 [2] = assay: Induction of apoptosis in human MCF7 cells by AnnexinV/PI/FITC-based flow cytometric analysis
MDA-MB-231 [3] = assay: Induction of apoptosis in human MDA-MB-231 cells at 20 and 40 uM by […]
MDA-MB-231 [4] = assay: Induction of apoptosis in human MDA-MB-231 cells by AnnexinV/PI/FITC-based flow cytometric analysis
Mus musculus = species: Mus musculus; assay: Induction of apoptosis in mouse 66cl-4GFP cells assessed as PARP cleavage at 20 uM after 15 hrs by Western blot analysis; procedure, shortened: as §1
MCF7 [5] = assay: Induction of apoptosis in human MCF7 cells at 40 uM by AnnexinV/PI/FITC-based flow cytometric analysis
MDA-MB-231 [6] = assay: Induction of apoptosis in human MDA-MB-231 cells assessed as PARP cleavage at 20 uM after 15 hrs by Western blot analysis; procedure, shortened: as §1
MCF7 [7] = assay: Induction of apoptosis in human MCF7 cells at 20 uM by AnnexinV/PI/FITC-based flow cytometric analysis

pEC50 (MCF7 [2]) | pEC50 (MDA-MB-231 [4]) | Compound | Activity (MCF7 [1]) | Activity (MDA-MB-231 [3]) | Activity (Mus musculus) | Activity (MCF7 [5]) | Activity (MDA-MB-231 [6]) | Activity (MCF7 [7])
4.54 | 4.80 | Cc1c(C)c2c(c(C)c1OCC(=O)O)CC[C@](C)(COCCC(C)CCCC(C)CCCC(C)C)O2 (mixture of isomers) | Active | Active | Active | Active | Active | 
4.29 | 4.46 | Cc1c(C)c2c(c(C)c1OCC(=O)O)CC[C@@](C)(CCC[C@H](C)CCC[C@H](C)CCCC(C)C)O2 [.ALPHA.-TOCOPHERYLOXYACETIC ACID] | Active | Active | Active | Active | Active | Active
4.68 | 4.74 | Cc1c(C)c2c(c(C)c1OCC(=O)O)CC[C@@](C)(COCCC(C)CCCC(C)CCCC(C)C)O2 (mixture of isomers) | Active | Active | Active | Active | Active | Active

More lines, now with the values behind:

Compound | pEC50 (MCF7 [2]) | pEC50 (MDA-MB-231 [4]) | Activity (MCF7 [1]) | Activity (MDA-MB-231 [3]) | Activity (Mus musculus) | Activity (MCF7 [5]) | Activity (MDA-MB-231 [6]) | Activity (MCF7 [7])
CC(C)CCCC(C)CCCC(C)CCOCC1(C)CCc2cc(O)c(F)cc2O1 (racemic) |  |  | Active |  |  |  |  | 
CC(C)CCC[C@@H](C)CCC[C@@H](C)CCC[C@]1(C)CCc2cc(O)c(F)cc2O1 |  |  | inactive |  | inactive |  | inactive | 
CC(C)CCCC(C)CCCC(C)CCCC1(C)CCc2cc(OCC(=O)O)c(F)cc2O1 (racemic) | 4.22 | 4.47 | Active |  | Active |  |  | 
CC(C)CCCC(C)CCCC(C)CCOCC1(C)CCc2cc(OCC(=O)O)c(F)cc2O1 (racemic) | 4.46 | 4.57 | Active | Active | Active | Active | Active | 
